Measured values as given in ChEMBL document CHEMBL1157169, “A class of novel nitronyl nitroxide labeling basic and acidic amino acids: synthesis, application for preparing ESR optionally labeling peptides, and bioactivity investigations” (Bioorg Med Chem, 2008).
Where a SMILES comes first, the peptide text is derived from it. The star is where a group is joined. X2 = CC1(C)N(O)C(c2ccc(OCC(=O)*)cc2)=[N+]([O-])C1(C)C; X1 = CC1(C)N(O)C(c2ccc(OCCN*)cc2)=[N+]([O-])C1(C)C

Tests used:
Aorta [1] = assay: Nitric oxide radical scavenging activity in rat aortic strip assessed as inhibition of acetylcholine-induced vasorelaxation at 10 uM; type: functional, tissue-based
Aorta [2] = assay: Nitric oxide radical scavenging activity in rat aortic strip assessed as inhibition of acetylcholine-induced vasorelaxation at 1 uM; type: functional, tissue-based
Aorta [3] = assay: Nitric oxide radical scavenging activity in rat aortic strip assessed as inhibition of acetylcholine-induced vasorelaxation at 100 uM; type: functional, tissue-based
PC-12 [4] = assay: Radical scavenging activity in rat PC12 cells assessed as inhibition of nitric oxide radical-induced cell damage by MTT assay; type: functional, cell-based
Method in brief: (§1)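 PC12 cells grown in DMEM with 10% heat-inactivated horse serum, 5% FBS and 1.0 mM pyruvate at 37 °C, 5% CO2. Seeded at 20,000 cells/well on poly-L-lysine and attached 24 h. Pretreated 1 h with 12.5–200 µM compound. Damage induced by SNP 2 mM for 2 h (NO), H2O2 1 mM for 1 h, or H2O2 1 mM/Fe(II) 30 µM for 1 h (·OH). Media replaced, cells incubated 14 h, survival measured by MTT.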

PC-12 [5] = assay: Radical scavenging activity in rat PC12 cells assessed as inhibition of hydrogen peroxide radical-induced cell damage by MTT assay; type: functional, cell-based; method in brief: as §1
PC-12 [6] = assay: Radical scavenging activity in rat PC12 cells assessed as inhibition of hydroxyl radical-induced cell damage by MTT assay; type: functional, cell-based; method in brief: as §1
[7] = Aqueous stability assessed as decomposition time at pH 2.0; type: physicochemical; settings: buffer
Method in brief: (§2)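 Each sample dissolved in aqueous solution at pH 2.0, 7.4 or 11.5 (final 10^-2 mM) and held at room temperature for up to 200 h. Decomposition followed by TLC (CHCl3/CH3OH, 20:1). Value is the time at which decomposition appeared.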

[8] = Aqueous stability assessed as decomposition time at pH 7.4; type: physicochemical; settings: buffer; method in brief: as §2
[9] = Aqueous stability assessed as decomposition time at pH 11.5; type: physicochemical; settings: buffer; method in brief: as §2
Plasma = assay: Thrombolytic activity in rabbit plasma assessed as euglobulin clot lysis time at 4.5 uM; type: functional, Oryctolagus cuniculus
Method in brief: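 Rabbit plasma diluted 1:20 in water and precipitated at pH 5.7 with 0.25% acetic acid for 30 min at 4 °C. Centrifuged at 2000g for 15 min. […] Sample added and time to clot lysis recorded.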

Oryctolagus cuniculus = species: Oryctolagus cuniculus; assay: Thrombolytic activity against rabbit fibrinogen assessed as fibrinogen lysis area at 4.5 uM
Method in brief: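 Equal volumes of 0.3% rabbit fibrinogen and 0.95% agarose in 50 mM sodium barbiturate buffer (pH 7.8), coagulated with thrombin (100 IU/mL). After 30 min at 4 °C, 5 mm wells were punched and 30 µl of sample in NS added per well. Plates incubated and lysis area measured in mm². ANOVA.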

Rattus norvegicus [10] = assay: Thrombolytic activity in Wistar rat assessed as reduction in thrombus weight at 10 umol/kg; type: functional
Method in brief: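 Male Wistar rats (200–300 g) anesthetized with pentobarbital sodium (80.0 mg/kg, ip). A steel helix was left 15 min in 1.0 ml carotid artery blood, and the helix with thrombus was weighed. It was placed in a polyethylene tube filled with heparin sodium (50 IU/ml NS) inserted into the left jugular vein. Heparin was injected, then compound dissolved in NS. Read-out is reduction in thrombus weight.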

Blood [11] = assay: Inhibition of 10 uM adenosine diphosphate-induced platelet aggregation in rabbit blood; type: functional, Oryctolagus cuniculus
Method in brief: (§3)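 Platelet-rich plasma made by centrifuging normal rabbit blood anticoagulated with sodium citrate (3.8% final). Platelets adjusted to 2×10^5/µl with autologous plasma. Aggregation induced by PAF or ADP (final 10^-5–10^-7 M) and read by turbidimetry in an aggregometer. Maximal aggregation rate (Am%) taken as peak height of the curve.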

Blood [12] = assay: Inhibition of 1 uM adenosine diphosphate-induced platelet aggregation in rabbit blood; type: functional, Oryctolagus cuniculus; method in brief: as §3
Blood [13] = assay: Inhibition of 0.1 uM adenosine diphosphate-induced platelet aggregation in rabbit blood; type: functional, Oryctolagus cuniculus; method in brief: as §3
Blood [14] = assay: Inhibition of 10 uM platelet activating factor-induced platelet aggregation in rabbit blood; type: functional, Oryctolagus cuniculus; method in brief: as §3
Blood [15] = assay: Inhibition of 1 uM platelet activating factor-induced platelet aggregation in rabbit blood; type: functional, Oryctolagus cuniculus; method in brief: as §3
Blood [16] = assay: Inhibition of 0.1 uM platelet activating factor-induced platelet aggregation in rabbit blood; type: functional, Oryctolagus cuniculus; method in brief: as §3
Rattus norvegicus [17] = assay: Antithrombotic activity in Wistar rat assessed as wet thrombus weight at 5 umol/kg; type: functional
Method in brief: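 Male Wistar rats (250–300 g) anesthetized with pentobarbital sodium (80.0 mg/kg, ip). The right carotid artery and left jugular vein were cannulated via a polyethylene tube containing a thread, filled with NS or compound dissolved in NS (vehicle NS). Blood shunted 15 min. The thread was weighed wet, then after 2 weeks in a desiccator weighed dry. n = 10, ANOVA.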

Rattus norvegicus [18] = assay: Antithrombotic activity in Wistar rat assessed as dry thrombus weight at 5 umol/kg

Time [7]	Time [8]	Time [9]	Activity (Oryctolagus cuniculus)	SMILES	inhibition (Aorta [1])	inhibition (Aorta [2])	inhibition (Aorta [3])	EC50 (PC-12 [4])	EC50 (PC-12 [5])	EC50 (PC-12 [6])	Time (Plasma)	Activity (Rattus norvegicus [10])	inhibition (INH) (Blood [11])	inhibition (INH) (Blood [12])	inhibition (INH) (Blood [13])	inhibition (INH) (Blood [14])	inhibition (INH) (Blood [15])	inhibition (INH) (Blood [16])	Activity (Rattus norvegicus [17])	dry thrombus weight (Rattus norvegicus [18])
				CC1(C)N(O)C(c2ccc(OCCNC(=O)C[C@H](N)C(=O)O)cc2)=[N+]([O-])C1(C)C	72.8%	26.7%	97.5%	42.3 µM	48.6 µM	58.2 µM										
				CC(C)(C)OC(=O)N[C@@H](CCCNC(=N)NC(=O)COc1ccc(C2=[N+]([O-])C(C)(C)C(C)(C)N2O)cc1)C(=O)O	71.2%	24.1%	95%	93 µM	32.4 µM	102 µM										
15 h	30 h	18 h		CC1(C)N(O)C(c2ccco2)=[N+]([O-])C1(C)C	20.2%	1.6%	44.4%													
				CC(C)(C)OC(=O)N[C@@H](CCCCNC(=O)COc1ccc(C2=[N+]([O-])C(C)(C)C(C)(C)N2O)cc1)C(=O)O	72.7%	28%	97.9%	89.9 µM	29.3 µM	97.7 µM										
				CC1(C)N(O)C(c2ccc(OCCNC(=O)CC[C@H](N)C(=O)N[C@H](CS)C(=O)NCC(=O)O)cc2)=[N+]([O-])C1(C)C	72.2%	25.9%	97.3%													
> 200 h	> 200 h	> 200 h		CC1(C)N(O)C(c2ccc([N+](=O)[O-])cc2)=[N+]([O-])C1(C)C	71.3%		98%													
2 h	18 h	2.5 h		CC1(C)N(O)C=[N+]([O-])C1(C)C	8.6%	1.7%	31.2%													
2 h	18 h	2.5 h		CC1(C)N(O)C(CCl)=[N+]([O-])C1(C)C	7.7%	1.6%	25%													
				COC(=O)[C@@H](N)CC(=O)NCCOc1ccc(C2=[N+]([O-])C(C)(C)C(C)(C)N2O)cc1	76%	29.2%	99.1%	39 µM	47.8 µM	55.6 µM										
> 200 h	> 200 h	> 200 h		CC1(C)N(O)C(c2ccccc2)=[N+]([O-])C1(C)C	62.7%	9.8%	81.9%													
			214 mm2	C[C@H](NC(=O)[C@@H]1CCCN1)C(=O)N[C@@H](CCCCN)C(=O)O (H-Pro-Ala-Lys-OH)	6.1%	4.5%	9.5%				101.6 min	24.11 mg								
> 200 h	> 200 h	> 200 h		CC1(C)N(O)C(c2ccc(O)cc2)=[N+]([O-])C1(C)C	73.1%	26.1%	99.2%	40 µM	49.1 µM	56.9 µM			49.28%	50.39%	49.01%	54%	52.45%	53.04%	38.9 mg	6.8 mg
				N[C@@H](CCC(=O)O)C(=O)N[C@@H](CS)C(=O)NCC(=O)O (H-Glu-Cys-Gly-OH)	5.2%	3.2%	9.2%													
				CC1(C)N(O)C(c2ccc(OCCNC(=O)CC[C@H](N)C(=O)N[C@@H](CS)C(=O)NCC(=O)O)cc2)=[N+]([O-])C1(C)C				37.8 µM	47 µM	54.9 µM										
				CC1(C)N(O)C(c2ccc(OCC(=O)NCCCC[C@H](N)C(=O)O)cc2)=[N+]([O-])C1(C)C	72.3%	25.4%	98.6%	90.6 µM	29.9 µM	98.8 µM										
				CC(C)(C)OC(=O)N[C@@H](CCC(=O)NCCOc1ccc(C2=[N+]([O-])C(C)(C)C(C)(C)N2O)cc1)C(=O)O	72.4%	26%	96.9%	42.7 µM	49.9 µM	59 µM										
				CC(C)[C@H](NC(=O)[C@H](CC(=O)O)NC(=O)CNC(=O)[C@@H](N)CCCNC(=N)N)C(=O)O (H-RGDV-OH)	7.6%	5.3%	10.5%						49.78%	33.41%	12.65%	52.07%	34.84%	20.01%	28.6 mg	4.43 mg
				CC1(C)N(O)C(c2ccc(OCCNC(=O)CC[C@H](N)C(=O)O)cc2)=[N+]([O-])C1(C)C	72.4%	26.2%	97.1%	41.8 µM	49.6 µM	58.1 µM										
				CC1(C)N(O)C(c2ccc(OCCNC(=O)C[C@H](NC(=O)CNC(=O)[C@@H](N)CCCNC(=N)N)C(=O)N[C@@H](CO)C(=O)O)cc2)=[N+]([O-])C1(C)C (H-RGD(X1)S-OH)	71.3%	24%	95.9%	92.9 µM	32 µM	102 µM			50%	39.43%	16.11%	51.59%	34.33%	21.52%	25.01 mg	4.08 mg
				CC1(C)N(O)C(c2ccc(OCC(=O)N[C@@H](CCCCN)C(=O)O)cc2)=[N+]([O-])C1(C)C	74%	28.7%	98.9%	90.6 µM	30.1 µM	99.1 µM										
				N=C(N)NCCC[C@H](N)C(=O)NCC(=O)N[C@@H](CC(=O)O)C(=O)N[C@@H](CO)C(=O)O	4.3%	2.9%	8.9%						51.5%	39.62%	16.6%	53.69%	36.47%	22.03%	27.9 mg	4.22 mg
2 h	18 h	2.5 h		CC1(C)N(O)C(C(=O)O)=[N+]([O-])C1(C)C	25%	1.7%	34.3%													
				CC(C)[C@H](NC(=O)[C@H](CC(=O)O)NC(=O)CNC(=O)[C@@H](N)CCCNC(=N)NC(=O)COc1ccc(C2=[N+]([O-])C(C)(C)C(C)(C)N2O)cc1)C(=O)O (H-R(X2)GDV-OH)	72.8%	26.2%	96.6%	93 µM	32.8 µM	102 µM			50.2%	39.6%	16.38%	50.26%	32.8%	19.88%	26.11 mg	4.18 mg
				CC1(C)N(O)C(c2ccc(OCC(=O)N[C@@H](CCCNC(=N)N)C(=O)O)cc2)=[N+]([O-])C1(C)C	10.7%	7.8%	15.9%	92.9 µM	32.1 µM	101 µM										

SMILES	Time [7]	Time [8]	Time [9]	Activity (Oryctolagus cuniculus)	inhibition (Aorta [1])	inhibition (Aorta [2])	inhibition (Aorta [3])	EC50 (PC-12 [4])	EC50 (PC-12 [5])	EC50 (PC-12 [6])	Time (Plasma)	Activity (Rattus norvegicus [10])	inhibition (INH) (Blood [11])	inhibition (INH) (Blood [12])	inhibition (INH) (Blood [13])	inhibition (INH) (Blood [14])	inhibition (INH) (Blood [15])	inhibition (INH) (Blood [16])	Activity (Rattus norvegicus [17])	dry thrombus weight (Rattus norvegicus [18])
CC1(C)N(O)C(c2cccnc2)=[N+]([O-])C1(C)C	15 h	30 h	18 h		16.6%	1.7%	48.6%													
